# Experimental data taken from ChEMBL document CHEMBL2062467, “Design, synthesis, antimicrobial, anti-inflammatory and analgesic activity of novel isoxazolyl pyrimido[4,5-b]quinolines and isoxazolyl chromeno[2,3-d]pyrimidin-4-ones” (2012).
# Test system: Fusarium oxysporum
# Test: Antifungal activity against Fusarium oxysporum after 72 to 96 hrs by agar cup method
# Type: functional
# Settings: not given
# Procedure, shortened: (§1)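 Agar cup assay on potato dextrose agar. Plates were spread with 0.5 mL of a one-week-old fungal spore suspension, and 6 mm cups were bored into the agar. Different concentrations of compound in acetone were added to the cups. Acetone and clotrimazole served as controls. Plates were held at room temperature for 72–96 h.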
row,Compound,MIC
1,Cc1ccc2c(c1)C=C1C(=O)N(c3c(C)noc3/C=C/c3ccccc3)CN=C1O2,20 µg/mL
2,Clc1ccccc1C(c1ccccc1)(c1ccccc1)n1ccnc1 [CLOTRIMAZOLE],28 µg/mL
3,Cc1noc(/C=C/c2ccccc2)c1N1CN=C2Oc3ccccc3C=C2C1=O,16 µg/mL
4,Cc1noc(/C=C/c2ccccc2)c1-n1c(C)nc2nc3ccc(Cl)cc3cc2c1=O,8 µg/mL
5,Cc1noc(/C=C/c2ccccc2)c1N1CN=C2Oc3c(Br)cc(Br)cc3C=C2C1=O,9 µg/mL
6,Cc1noc(/C=C/c2ccccc2)c1-n1c(C)nc2nc3ccccc3cc2c1=O,16 µg/mL

# Test system: Rhizoctonia solani
# Test: Antifungal activity against Rhizoctonia solani after 72 to 96 hrs by agar cup method
# Type: functional
# Settings: not given
# Procedure, shortened: as §1
row,Compound,MIC
1,Cc1ccc2c(c1)C=C1C(=O)N(c3c(C)noc3/C=C/c3ccccc3)CN=C1O2,24 µg/mL
2,Clc1ccccc1C(c1ccccc1)(c1ccccc1)n1ccnc1 [CLOTRIMAZOLE],25 µg/mL
3,Cc1noc(/C=C/c2ccccc2)c1N1CN=C2Oc3ccccc3C=C2C1=O,12 µg/mL
4,Cc1noc(/C=C/c2ccccc2)c1-n1c(C)nc2nc3ccc(Cl)cc3cc2c1=O,11 µg/mL
5,Cc1noc(/C=C/c2ccccc2)c1N1CN=C2Oc3c(Br)cc(Br)cc3C=C2C1=O,6 µg/mL
6,Cc1noc(/C=C/c2ccccc2)c1-n1c(C)nc2nc3ccccc3cc2c1=O,12 µg/mL

# Test system: Bacillus subtilis
# Test: Antibacterial activity against Bacillus subtilis MTCC 441 after 24 hrs by broth dilution method
# Type: functional
# Settings: MTCC 441, 24 h
# Procedure, shortened: (§2)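 Broth dilution MIC in autoclaved nutrient broth tubes. Test compound was dissolved in acetone, and 100 mg/mL (so in the source) was added to the first tube, then serially diluted across the tubes.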
row,Compound,MIC
1,O=C(O)c1cn(C2CC2)c2cc(N3CCNCC3)c(F)cc2c1=O [CIPROFLOXACIN],20 µg/mL
2,Cc1ccc2c(c1)C=C1C(=O)N(c3c(C)noc3/C=C/c3ccccc3)CN=C1O2,15 µg/mL
3,Cc1noc(/C=C/c2ccccc2)c1N1CN=C2Oc3ccccc3C=C2C1=O,18 µg/mL
4,Cc1noc(/C=C/c2ccccc2)c1-n1c(C)nc2nc3ccc(Cl)cc3cc2c1=O,8 µg/mL
5,Cc1noc(/C=C/c2ccccc2)c1N1CN=C2Oc3c(Br)cc(Br)cc3C=C2C1=O,9 µg/mL
6,Cc1noc(/C=C/c2ccccc2)c1-n1c(C)nc2nc3ccccc3cc2c1=O,20 µg/mL

# Test system: Pseudomonas aeruginosa
# Test: Antibacterial activity against Pseudomonas aeruginosa MTCC 741 after 24 hrs by broth dilution method
# Type: functional
# Settings: MTCC 741, 24 h
# Procedure, shortened: as §2
row,Compound,MIC
1,Cc1ccc2c(c1)C=C1C(=O)N(c3c(C)noc3/C=C/c3ccccc3)CN=C1O2,12 µg/mL
2,Cc1noc(/C=C/c2ccccc2)c1N1CN=C2Oc3ccccc3C=C2C1=O,14 µg/mL
3,Cc1noc(/C=C/c2ccccc2)c1-n1c(C)nc2nc3ccc(Cl)cc3cc2c1=O,10 µg/mL
4,Cc1noc(/C=C/c2ccccc2)c1N1CN=C2Oc3c(Br)cc(Br)cc3C=C2C1=O,6 µg/mL
5,Cc1noc(/C=C/c2ccccc2)c1-n1c(C)nc2nc3ccccc3cc2c1=O,24 µg/mL

# Test system: Klebsiella aerogenes
# Test: Antibacterial activity against Klebsiella aerogenes MTCC 39 after 24 hrs by broth dilution method
# Type: functional
# Settings: MTCC 39, 24 h
# Procedure, shortened: as §2
row,Compound,MIC
1,O=C(O)c1cn(C2CC2)c2cc(N3CCNCC3)c(F)cc2c1=O [CIPROFLOXACIN],22 µg/mL
2,Cc1ccc2c(c1)C=C1C(=O)N(c3c(C)noc3/C=C/c3ccccc3)CN=C1O2,15 µg/mL
3,Cc1noc(/C=C/c2ccccc2)c1N1CN=C2Oc3ccccc3C=C2C1=O,18 µg/mL
4,Cc1noc(/C=C/c2ccccc2)c1-n1c(C)nc2nc3ccc(Cl)cc3cc2c1=O,7 µg/mL
5,Cc1noc(/C=C/c2ccccc2)c1N1CN=C2Oc3c(Br)cc(Br)cc3C=C2C1=O,5 µg/mL
6,Cc1noc(/C=C/c2ccccc2)c1-n1c(C)nc2nc3ccccc3cc2c1=O,20 µg/mL

# Test system: Colletotrichum truncatum
# Test: Antifungal activity against Colletotrichum capsici after 72 to 96 hrs by agar cup method
# Type: functional
# Settings: not given
# Procedure, shortened: as §1
row,Compound,MIC
1,Cc1ccc2c(c1)C=C1C(=O)N(c3c(C)noc3/C=C/c3ccccc3)CN=C1O2,18 µg/mL
2,Clc1ccccc1C(c1ccccc1)(c1ccccc1)n1ccnc1 [CLOTRIMAZOLE],20 µg/mL
3,Cc1noc(/C=C/c2ccccc2)c1N1CN=C2Oc3ccccc3C=C2C1=O,20 µg/mL
4,Cc1noc(/C=C/c2ccccc2)c1-n1c(C)nc2nc3ccc(Cl)cc3cc2c1=O,11 µg/mL
5,Cc1noc(/C=C/c2ccccc2)c1N1CN=C2Oc3c(Br)cc(Br)cc3C=C2C1=O,10 µg/mL
6,Cc1noc(/C=C/c2ccccc2)c1-n1c(C)nc2nc3ccccc3cc2c1=O,15 µg/mL

# Test system: Rattus norvegicus
# Test: Analgesic activity in Albino rat assessed as reaction time at 10 mg/kg, po after 2 hrs by Hot plate test
# Type: functional
# Settings: not given
# Procedure, shortened: (§3)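 Hot plate test of central analgesia in rats, six per group, with a vehicle control group and an Indomethacin group (10 mg/kg po). Test compounds were given orally at 10 mg/kg. Reaction time was read at 0, 1 and 2 h. Values are the mean of six, ± S.E., also expressed as % increase over basal. Statistics used ANOVA/LSD; Dunnett's test vs control (P < 0.05).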
row,Compound,Time
1,COc1ccc2c(c1)c(CC(=O)O)c(C)n2C(=O)c1ccc(Cl)cc1 [INDOMETHACIN],22.4 s
2,Cc1ccc2c(c1)C=C1C(=O)N(c3c(C)noc3/C=C/c3ccccc3)CN=C1O2,21.5 s
3,Cc1noc(/C=C/c2ccccc2)c1N1CN=C2Oc3ccccc3C=C2C1=O,15.7 s
4,Cc1noc(/C=C/c2ccccc2)c1-n1c(C)nc2nc3ccc(Cl)cc3cc2c1=O,21.5 s
5,Cc1noc(/C=C/c2ccccc2)c1N1CN=C2Oc3c(Br)cc(Br)cc3C=C2C1=O,23.4 s
6,Cc1noc(/C=C/c2ccccc2)c1-n1c(C)nc2nc3ccccc3cc2c1=O,16.5 s

# Test system: Staphylococcus aureus
# Test: Antibacterial activity against Staphylococcus aureus MTCC 96 after 24 hrs by broth dilution method
# Type: functional
# Settings: MTCC 96, 24 h
# Procedure, shortened: as §2
row,Compound,MIC
1,O=C(O)c1cn(C2CC2)c2cc(N3CCNCC3)c(F)cc2c1=O [CIPROFLOXACIN],28 µg/mL
2,Cc1ccc2c(c1)C=C1C(=O)N(c3c(C)noc3/C=C/c3ccccc3)CN=C1O2,16 µg/mL
3,Cc1noc(/C=C/c2ccccc2)c1N1CN=C2Oc3ccccc3C=C2C1=O,16 µg/mL
4,Cc1noc(/C=C/c2ccccc2)c1-n1c(C)nc2nc3ccc(Cl)cc3cc2c1=O,9 µg/mL
5,Cc1noc(/C=C/c2ccccc2)c1N1CN=C2Oc3c(Br)cc(Br)cc3C=C2C1=O,8 µg/mL
6,Cc1noc(/C=C/c2ccccc2)c1-n1c(C)nc2nc3ccccc3cc2c1=O,20 µg/mL

# Test system: Alternaria solani
# Test: Antifungal activity against Alternaria solani after 72 to 96 hrs by agar cup method
# Type: functional
# Settings: not given
# Procedure, shortened: as §1
row,Compound,MIC
1,Cc1ccc2c(c1)C=C1C(=O)N(c3c(C)noc3/C=C/c3ccccc3)CN=C1O2,20 µg/mL
2,Clc1ccccc1C(c1ccccc1)(c1ccccc1)n1ccnc1 [CLOTRIMAZOLE],22 µg/mL
3,Cc1noc(/C=C/c2ccccc2)c1N1CN=C2Oc3ccccc3C=C2C1=O,20 µg/mL
4,Cc1noc(/C=C/c2ccccc2)c1-n1c(C)nc2nc3ccc(Cl)cc3cc2c1=O,10 µg/mL
5,Cc1noc(/C=C/c2ccccc2)c1N1CN=C2Oc3c(Br)cc(Br)cc3C=C2C1=O,7 µg/mL
6,Cc1noc(/C=C/c2ccccc2)c1-n1c(C)nc2nc3ccccc3cc2c1=O,10 µg/mL

# Test system: not listed separately
# Test: Antifungal activity against Verticillium dahliae after 72 to 96 hrs by agar cup method
# Type: functional
# Settings: not given
# Procedure, shortened: as §1
row,Compound,MIC
1,Cc1ccc2c(c1)C=C1C(=O)N(c3c(C)noc3/C=C/c3ccccc3)CN=C1O2,22 µg/mL
2,Clc1ccccc1C(c1ccccc1)(c1ccccc1)n1ccnc1 [CLOTRIMAZOLE],26 µg/mL
3,Cc1noc(/C=C/c2ccccc2)c1N1CN=C2Oc3ccccc3C=C2C1=O,18 µg/mL
4,Cc1noc(/C=C/c2ccccc2)c1-n1c(C)nc2nc3ccc(Cl)cc3cc2c1=O,9 µg/mL
5,Cc1noc(/C=C/c2ccccc2)c1N1CN=C2Oc3c(Br)cc(Br)cc3C=C2C1=O,8 µg/mL
6,Cc1noc(/C=C/c2ccccc2)c1-n1c(C)nc2nc3ccccc3cc2c1=O,14 µg/mL

# Test system: Rattus norvegicus
# Test: Analgesic activity in Albino rat assessed as reaction time at 10 mg/kg, po after 1 hr by Hot plate test
# Type: functional
# Settings: not given
# Procedure, shortened: as §3
row,Compound,Time
1,COc1ccc2c(c1)c(CC(=O)O)c(C)n2C(=O)c1ccc(Cl)cc1 [INDOMETHACIN],21.8 s
2,Cc1ccc2c(c1)C=C1C(=O)N(c3c(C)noc3/C=C/c3ccccc3)CN=C1O2,21.2 s
3,Cc1noc(/C=C/c2ccccc2)c1N1CN=C2Oc3ccccc3C=C2C1=O,17.7 s
4,Cc1noc(/C=C/c2ccccc2)c1-n1c(C)nc2nc3ccc(Cl)cc3cc2c1=O,21.2 s
5,Cc1noc(/C=C/c2ccccc2)c1N1CN=C2Oc3c(Br)cc(Br)cc3C=C2C1=O,23.3 s
6,Cc1noc(/C=C/c2ccccc2)c1-n1c(C)nc2nc3ccccc3cc2c1=O,14.8 s

# Test system: Chromobacterium violaceum
# Test: Antibacterial activity against Chromobacterium violaceum MTCC 2656 after 24 hrs by broth dilution method
# Type: functional
# Settings: MTCC 2656, 24 h
# Procedure, shortened: as §2
row,Compound,MIC
1,O=C(O)c1cn(C2CC2)c2cc(N3CCNCC3)c(F)cc2c1=O [CIPROFLOXACIN],20 µg/mL
2,Cc1ccc2c(c1)C=C1C(=O)N(c3c(C)noc3/C=C/c3ccccc3)CN=C1O2,18 µg/mL
3,Cc1noc(/C=C/c2ccccc2)c1N1CN=C2Oc3ccccc3C=C2C1=O,18 µg/mL
4,Cc1noc(/C=C/c2ccccc2)c1-n1c(C)nc2nc3ccc(Cl)cc3cc2c1=O,5 µg/mL
5,Cc1noc(/C=C/c2ccccc2)c1N1CN=C2Oc3c(Br)cc(Br)cc3C=C2C1=O,8 µg/mL
6,Cc1noc(/C=C/c2ccccc2)c1-n1c(C)nc2nc3ccccc3cc2c1=O,20 µg/mL

# Test system: Lysinibacillus sphaericus
# Test: Antibacterial activity against Bacillus sphaericus MTCC 511 after 24 hrs by broth dilution method
# Type: functional
# Settings: MTCC 511, 24 h
# Procedure, shortened: as §2
row,Compound,MIC
1,O=C(O)c1cn(C2CC2)c2cc(N3CCNCC3)c(F)cc2c1=O [CIPROFLOXACIN],24 µg/mL
2,Cc1ccc2c(c1)C=C1C(=O)N(c3c(C)noc3/C=C/c3ccccc3)CN=C1O2,18 µg/mL
3,Cc1noc(/C=C/c2ccccc2)c1N1CN=C2Oc3ccccc3C=C2C1=O,12 µg/mL
4,Cc1noc(/C=C/c2ccccc2)c1-n1c(C)nc2nc3ccc(Cl)cc3cc2c1=O,16 µg/mL
5,Cc1noc(/C=C/c2ccccc2)c1N1CN=C2Oc3c(Br)cc(Br)cc3C=C2C1=O,7 µg/mL
6,Cc1noc(/C=C/c2ccccc2)c1-n1c(C)nc2nc3ccccc3cc2c1=O,22 µg/mL

# Test system: Pythium aphanidermatum
# Test: Antifungal activity against Pythium aphanidermatum after 72 to 96 hrs by agar cup method
# Type: functional
# Settings: not given
# Procedure, shortened: as §1
row,Compound,MIC
1,Cc1ccc2c(c1)C=C1C(=O)N(c3c(C)noc3/C=C/c3ccccc3)CN=C1O2,22 µg/mL
2,Clc1ccccc1C(c1ccccc1)(c1ccccc1)n1ccnc1 [CLOTRIMAZOLE],30 µg/mL
3,Cc1noc(/C=C/c2ccccc2)c1N1CN=C2Oc3ccccc3C=C2C1=O,18 µg/mL
4,Cc1noc(/C=C/c2ccccc2)c1-n1c(C)nc2nc3ccc(Cl)cc3cc2c1=O,15 µg/mL
5,Cc1noc(/C=C/c2ccccc2)c1N1CN=C2Oc3c(Br)cc(Br)cc3C=C2C1=O,8 µg/mL
6,Cc1noc(/C=C/c2ccccc2)c1-n1c(C)nc2nc3ccccc3cc2c1=O,18 µg/mL
